Measurements from PMC6044579 (ACS Omega, 2017).
Read-outs that look alike come from different tables or passages of the source.

How the values were obtained:
SGC7901 = assay: MTT assay, SGC7901 gastric carcinoma cells; assay type: cell-based, human; details: read-out: anticancer activity (IC50) SGC7901
Summary of the method: (§1)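 ATCC-sourced human cells kept at 37 °C, 5% CO2, humidified air. Cells treated with test compound at various concentrations for 96 h; DMSO as control, cisplatin as positive control. MTT (0.4 mg mL–1) added for a further 4 h, medium aspirated, formazan dissolved in DMSO, absorbance read at 490 nm. IC50 taken as the concentration giving 50% growth inhibition.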

HepG2 = assay: MTT assay, HepG2 liver carcinoma cells; assay type: cell-based, human
Summary of the method: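 HepG2 cells from ATCC, kept at 37 °C, 5% CO2, humidified air. Cells were exposed to the test compound at various concentrations, with DMSO as control, for 96 h. MTT (0.4 mg mL–1) was then added for 4 h. Medium was aspirated, formazan dissolved in DMSO, and absorbance read at 490 nm. IC50 was taken as the concentration giving 50% growth inhibition.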

[1] = Fluorescence spectra and quantum yield; assay type: physicochemical; details: for λem – λabs, Stokes shift / λem, emission wavelength / λex, best excitation wavelength / ε × Φ, fluorescent brightness: ethanol as the solvent; for Φ, quantum yield: ethanol, rhodamine as the reference
Summary of the method: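 Emission spectra recorded with xenon lamp excitation in 1.0 cm quartz cells at room temperature, excitation and emission slits 5.0 nm. Ethanolic compound solution (25 μg mL–1 before dilution) diluted in a 10 mL flask with buffer solutions, pH set with dilute HCl or NaOH, then equilibrated 2 min. Quantum yield in anhydrous ethanol from integrated emission relative to rhodamine 6G standard (5.0 μg mL–1 in anhydrous ethanol).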

A549 = assay: MTT assay, A549 cancerous alveolar epithelial cells; assay type: cell-based, human; details: read-out: anticancer activity (IC50) A549
Summary of the method: as §1

[2] = UV-vis absorption spectra; assay type: physicochemical; details: ethanol as the solvent
Summary of the method: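 Absorption spectra taken in 1.0 cm quartz cells in anhydrous ethanol at room temperature. Ethanolic compound solution (25 μg mL–1 before dilution) made up in a 10 mL volumetric flask and equilibrated 2 min before measurement.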

MRC-5 = assay: MTT assay, MRC-5 diploid fibroblasts; assay type: cell-based, human; details: read-out: anticancer activity (IC50) MRC-5
Summary of the method: as §1

HT29 = assay: MTT assay, HT29 colorectal cancer cells; assay type: cell-based, human; details: read-out: anticancer activity (IC50) HT29
Summary of the method: as §1

Cyclic voltammetry = assay type: physicochemical; details: anhydrous ethanol, 1.0 × 10^–4 M, Fc/Fc^+ internal standard
Summary of the method: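 Three-electrode cell: Pt foil working electrode, Pt wire counter electrode, Ag/AgCl reference. Fc/Fc+ couple served as internal standard.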

[3] = system: HepG2 liver carcinoma cells; assay: Clonogenic assay for long-term anticancer activity; assay type: cell-based, human; details: HepG2, 18 h exposure, colonies counted after 10 days
Summary of the method: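 HepG2 cells seeded at 2 × 10^5 per well and attached overnight, then exposed 18 h to test compound at 0.01, 0.1, 1 or 10 μM, with vehicle alone as control. Replated at 700 cells/well in triplicate and grown 10 days at 37 °C, 5% CO2. Washed in ice-cold PBS, fixed in cold methanol 20 min, stained with 0.5% methylene blue 30 min; colonies of >50 cells counted. IC50 estimated from mean treated/untreated colony ratio.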

[4] = Homo sapiens, HepG2, 96 h, read-out: anticancer activity (IC50) HepG2, MTT assay, liver carcinoma cells, 96 h incubation
[5] = read-out: anticancer activity (IC50) HepG2, MTT assay, liver carcinoma cells, 96 h incubation

| SMILES | IC50 (SGC7901; Homo sapiens, SGC-7901, 96 h) [µM] | IC50 (HepG2; [4]) [µM] | λem – λabs, Stokes shift [1] [nm] | λem, emission wavelength [1] [nm] | λex, best excitation wavelength [1] [nm] | Φ, quantum yield [1] | IC50 (A549; Homo sapiens, A549, 96 h) [µM] | λabs, maximal absorption wavelength [2] [nm] | ε × Φ, fluorescent brightness [1] [mL mg^–1 cm^–1] | IC50 (HT29; Homo sapiens, HT-29, 96 h) [µM] | ε, absorption coefficient [2] [mL mg^–1 cm^–1] | first onset of reduction (Cyclic voltammetry) [V] | reversible reduction wave (Cyclic voltammetry) [V] | IC50, colony-forming ratio [3] [µM] | IC50 (HepG2; [5]) [µM] | IC50 (MRC-5; Homo sapiens, MRC5, 96 h) [µM] | IC50 (SGC7901; MTT assay, gastric carcinoma cells, 96 h incubation) [µM] | IC50 (MRC-5; MTT assay, diploid fibroblasts (normal cells), 96 h incubation) [µM] | IC50 (HT29; MTT assay, colorectal cancer cells, 96 h incubation) [µM] | IC50 (A549; MTT assay, cancerous alveolar epithelial cells, 96 h incubation) [µM] |
| --- | --- | --- | --- | --- | --- | --- | --- | --- | --- | --- | --- | --- | --- | --- | --- | --- | --- | --- | --- | --- |
| COc1ccc(C(=O)C2=C3NCCCCN3C3Oc4ccc(Br)cc4C(=O)C3=C2)cc1 (centres unmarked) [3fe, 10-Bromo-6-(4-methoxybenzoyl)-1,2,3,4,5,13a-hexahydro-8H-chromeno[3′,2′:5,6]pyrido-[1,2-a][1,3]diazepin-8-one] | 13.5 | < 10 | 82.5 | 526.0 | 470.0 | 0.329 | 27.5 | 443.5 | 37.33 | 13.3 | 113.48 |  |  |  | 9.5 | 34.8 |  |  |  |  |
| N.N.[Cl][Pt][Cl] [DDP, Cisplatin, reference compound] |  |  |  |  |  |  |  |  |  |  |  |  |  |  | 3 |  | 2.3 | 8.2 | 14.3 | 8.4 |
| COc1ccc(C(=O)C2=C3NCCCN3C3Oc4ccc(Br)cc4C(=O)C3=C2)cc1 (centres unmarked) [3ae, 9-Bromo-5-(4-methoxybenzoyl)-2,3,4,12a-tetrahydro-1H,7H-chromeno[3′,2′:5,6]pyrido-[1,2-a]pyrimidin-7-one] | 17.8 | 15.4 | 79.0 | 520.5 | 466.0 | 0.428 | 27.5 | 441.5 | 10.08 | 18.8 | 23.56 |  |  |  |  | 31.3 |  |  |  |  |
| COc1ccc(C(=O)C2=C3NCCCN3C3Oc4ccc(Cl)cc4C(=O)C3=C2)cc1 (centres unmarked) [3ad, 9-Chloro-5-(4-methoxybenzoyl)-2,3,4,12a-tetrahydro-1H,7H-chromeno[3′,2′:5,6]pyrido-[1,2-a]pyrimidin-7-one] | 18.7 | 30.9 | 80.0 | 520.0 | 449.0 | 0.464 | 34.3 | 440.0 | 23.23 | 26.9 | 50.07 |  |  |  |  | 34.9 |  |  |  |  |

Continued, in another order:

| IC50 (SGC7901; Homo sapiens, SGC-7901, 96 h) [µM] | IC50 (HepG2; [4]) [µM] | λem – λabs, Stokes shift [1] [nm] | λem, emission wavelength [1] [nm] | λex, best excitation wavelength [1] [nm] | Φ, quantum yield [1] | IC50 (A549; Homo sapiens, A549, 96 h) [µM] | λabs, maximal absorption wavelength [2] [nm] | ε × Φ, fluorescent brightness [1] [mL mg^–1 cm^–1] | IC50 (HT29; Homo sapiens, HT-29, 96 h) [µM] | ε, absorption coefficient [2] [mL mg^–1 cm^–1] | first onset of reduction (Cyclic voltammetry) [V] | reversible reduction wave (Cyclic voltammetry) [V] | IC50, colony-forming ratio [3] [µM] | SMILES | IC50 (HepG2; [5]) [µM] | IC50 (MRC-5; Homo sapiens, MRC5, 96 h) [µM] | IC50 (SGC7901; MTT assay, gastric carcinoma cells, 96 h incubation) [µM] | IC50 (MRC-5; MTT assay, diploid fibroblasts (normal cells), 96 h incubation) [µM] | IC50 (HT29; MTT assay, colorectal cancer cells, 96 h incubation) [µM] | IC50 (A549; MTT assay, cancerous alveolar epithelial cells, 96 h incubation) [µM] |
| --- | --- | --- | --- | --- | --- | --- | --- | --- | --- | --- | --- | --- | --- | --- | --- | --- | --- | --- | --- | --- |
| > 100 | > 100 | 79.0 | 519.5 | 464.0 | 0.476 | > 100 | 440.5 |  |  |  |  |  |  | COc1ccc(C(=O)C2=C3NCCCN3C3Oc4ccc(F)cc4C(=O)C3=C2)cc1 (centres unmarked) [3ac, 9-Fluoro-5-(4-methoxybenzoyl)-2,3,4,12a-tetrahydro-1H,7H-chromeno[3′,2′:5,6]pyrido-[1,2-a]pyrimidin-7-one] |  |  |  |  |  |  |
| 26.7 | 18.9 | 83.5 | 525.5 | 461.0 | 0.671 | 39.6 | 442.0 | 74.72 | 29.8 | 111.53 |  |  |  | COc1ccc(C(=O)C2=C3NCCCCN3C3Oc4ccc(F)cc4C(=O)C3=C2)cc1 (centres unmarked) [3fc, 10-Fluoro-6-(4-methoxybenzoyl)-1,2,3,4,5,13a-hexahydro-8H-chromeno[3′,2′:5,6]pyrido-[1,2-a][1,3]diazepin-8-one] |  | 48 |  |  |  |  |
| 14.8 | 11.2 | 83.0 | 526.0 | 470.0 | 0.663 | 33.5 | 443.0 | 53.75 | 26.8 | 81.07 | −1.04 | −1.19 | 5.99 | COc1ccc(C(=O)C2=C3NCCCCN3C3Oc4ccc(Cl)cc4C(=O)C3=C2)cc1 (centres unmarked) [3fd, 10-Chloro-6-(4-methoxybenzoyl)-1,2,3,4,5,13a-hexahydro-8H-chromeno[3′,2′:5,6]pyrido-[1,2-a][1,3]diazepin-8-one] |  | 33.1 |  |  |  |  |
